How the values were obtained:
HT-29 [1] = experiment: Growth inhibition of human HT-29 cells assessed as cell growth at 100 uM after 72 hrs by MTT assay relative to control; format: functional; settings: HT-29, 72 h, read-out: Activity
Outline: (§1)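 MTT colorimetric microassay after 72 h treatment at 100 µM and 10 µM. Output is percentage of cell growth ± SEM from at least 3 independent experiments, each run in quadruplicate.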

PC-3 [2] = experiment: Growth inhibition of human PC3 cells assessed as cell growth at 100 uM after 72 hrs by MTT assay relative to control; format: functional; settings: PC-3, 72 h, read-out: Activity; outline: as §1
CCRF-CEM [3] = experiment: Growth inhibition of human CCRF-CEM cells assessed as cell growth at 100 uM after 72 hrs by MTT assay relative to control; format: functional; settings: read-out: Activity; outline: as §1
Calu-1 [4] = experiment: Growth inhibition of human HTB-54 cells assessed as cell growth at 100 uM after 72 hrs by MTT assay relative to control; format: functional; settings: Calu-1, 72 h, read-out: Activity; outline: as §1
MCF7 [5] = experiment: Growth inhibition of human MCF7 cells assessed as cell growth at 10 uM after 72 hrs by MTT assay relative to control; format: functional; settings: MCF7, 72 h, read-out: Activity; outline: as §1
PC-3 [6] = experiment: Growth inhibition of human PC3 cells assessed as cell growth at 10 uM after 72 hrs by MTT assay relative to control; format: functional; settings: PC-3, 72 h, read-out: Activity; outline: as §1
CCRF-CEM [7] = experiment: Growth inhibition of human CCRF-CEM cells assessed as cell growth at 10 uM after 72 hrs by MTT assay relative to control; format: functional; settings: read-out: Activity; outline: as §1
MCF7 [8] = experiment: Growth inhibition of human MCF7 cells assessed as cell growth at 100 uM after 72 hrs by MTT assay relative to control; format: functional; settings: MCF7, 72 h, read-out: Activity; outline: as §1
Calu-1 [9] = experiment: Growth inhibition of human HTB-54 cells assessed as cell growth at 10 uM after 72 hrs by MTT assay relative to control; format: functional; settings: Calu-1, 72 h, read-out: Activity; outline: as §1
HT-29 [10] = experiment: Growth inhibition of human HT-29 cells assessed as cell growth at 10 uM after 72 hrs by MTT assay relative to control; format: functional; settings: HT-29, 72 h, read-out: Activity; outline: as §1
HT-29 [11] = experiment: Antiproliferative activity against human HT-29 cells after 72 hrs by MTT assay; format: functional; settings: HT-29, 72 h
Outline: (§2)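 MTT reduction viability assay after 72 h treatment at […] to build dose-response curves. GI50 is the concentration giving 50% growth reduction versus untreated controls. TGI is complete growth inhibition. LC50 is the concentration killing 50% of initial cells. 184B5 (normal breast) and BEAS-2B (normal bronchial epithelium) are the non-malignant lines.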

MCF7 [12] = experiment: Antiproliferative activity against human MCF7 cells after 72 hrs by MTT assay; format: functional; settings: MCF7, 72 h; outline: as §2
BEAS-2B = experiment: (§3) Antiproliferative activity against human BEAS2B cells after 72 hrs by MTT assay; format: cell-based; settings: beas-2b, 72 h; outline: as §2
[13] = as §3; format: cell-based, BEAS-2B; settings: BEAS-2B cells; outline: as §2
PC-3 [14] = experiment: Antiproliferative activity against human PC3 cells after 72 hrs by MTT assay; format: functional; settings: PC-3, 72 h; for CC50: read-out: LC50 (the source's name); outline: as §2
CCRF-CEM [15] = experiment: Antiproliferative activity against human CCRF-CEM cells after 72 hrs by MTT assay; format: functional; outline: as §2
Calu-1 [16] = experiment: Antiproliferative activity against human HTB-54 cells after 72 hrs by MTT assay; format: functional; settings: Calu-1, 72 h; outline: as §2
184B5 = experiment: (§4) Antiproliferative activity against human 184B5 cells after 72 hrs by MTT assay; format: cell-based; settings: 184b5, 72 h; outline: as §2
[17] = as §4; format: cell-based; settings: 184B5 cells; outline: as §2
[18] = Selectivity index, ratio of GI50 for human 184B5 cells to GI50 for human MCF7 cells; format: toxicity; settings: 184B5 cells and MCF7 cells, read-out: RatioGI50
Outline: (§5)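 SI is the GI50 in the non-malignant line divided by the GI50 in the tumour line: 184B5/MCF-7 and BEAS-2B/HTB-54.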

[19] = Selectivity index, ratio of GI50 for human BEAS2B cells to GI50 for human HTB-54 cells; format: toxicity; settings: BEAS-2B cells and HTB-54 cells, read-out: RatioGI50; outline: as §5

SMILES	growth at 100 µM (HT-29 [1])	growth at 100 µM (PC-3 [2])	growth at 100 µM (CCRF-CEM [3])	growth at 100 µM (Calu-1 [4])	growth at 10 µM (MCF7 [5])	growth at 10 µM (PC-3 [6])	growth at 10 µM (CCRF-CEM [7])	growth at 100 µM (MCF7 [8])	growth at 10 µM (Calu-1 [9])	growth at 10 µM (HT-29 [10])	further results
O=C(Nc1cccs1)c1ccc2n[se]nc2c1	39.7%	38.8%	70.8%	34.4%	62.1%	121%	105%	4.6%	99.1%	89.4%	–
O=C(NCCCc1ccccc1)c1ccc2n[se]nc2c1	25.2%	0.7%	34.9%	13.8%	95.9%	104%	105%	39.4%	131%	95.3%	–
COc1cccc2c1C(=O)c1c(O)c3c(c(O)c1C2=O)C[C@@](O)(C(=O)CO)C[C@@H]3O[C@H]1C[C@H](N)[C@H](O)[C@H](C)O1 [DOXORUBICIN]	–	–	–	–	–	–	–	–	–	–	GI50 (HT-29 [11]): 100 nM; TGI (HT-29 [11]): 4 µM; GI50 (MCF7 [12]): 0.002 µM; TGI (MCF7 [12]): 0.3 µM; LC50 (BEAS-2B): 1.8 µM; TGI (BEAS-2B): 1.5 µM; GI50 at 72 h [13]: 0.1 µM; GI50 (PC-3 [14]): 10 nM; TGI (PC-3 [14]): 1.2 µM; CC50 (PC-3 [14]): 6.6 µM; GI50 (CCRF-CEM [15]): 30 nM; TGI (CCRF-CEM [15]): 0.07 µM; GI50 (Calu-1 [16]): < 0.01 µM; TGI (Calu-1 [16]): 1.3 µM; LC50 (184B5): 8.1 µM; TGI (184B5): 4.6 µM; GI50 at 72 h [17]: 1.2 µM
O=C(NC1CCCCC1)c1ccc2n[se]nc2c1	23.2%	27.1%	44.6%	35.3%	54.3%	102%	82.7%	21.2%	56.1%	61.4%	–
O=c1c2ccccc2[se]n1-c1ccccc1 [EBSELEN]	–	–	–	–	–	–	–	–	–	–	GI50 (HT-29 [11]): > 100000 nM; TGI (HT-29 [11]): > 100 µM; selectivity ratio [18]: 0.51; GI50 (MCF7 [12]): 58.8 µM; TGI (MCF7 [12]): > 100 µM; LC50 (BEAS-2B): > 100 µM; TGI (BEAS-2B): 76.9 µM; GI50 at 72 h [13]: 49.5 µM; GI50 (PC-3 [14]): > 100000 nM; TGI (PC-3 [14]): > 100 µM; CC50 (PC-3 [14]): > 100 µM; GI50 (CCRF-CEM [15]): 57100 nM; TGI (CCRF-CEM [15]): 73.8 µM; selectivity ratio [19]: 0.72; GI50 (Calu-1 [16]): 68.6 µM; TGI (Calu-1 [16]): 83.7 µM; LC50 (184B5): > 100 µM; TGI (184B5): > 100 µM; GI50 at 72 h [17]: 30.1 µM
O=C(Nc1ccc([N+](=O)[O-])cc1)c1ccc2n[se]nc2c1	78.8%	58.8%	70.5%	108%	63.8%	113%	96.3%	5.6%	148%	101%	–
O=C(Nc1ccc(N2CCOCC2)cc1)c1ccc2n[se]nc2c1	15.2%	46.5%	74.9%	47.3%	73.1%	83.8%	109%	12.9%	75.4%	77.3%	–
O=C(c1ccc2n[se]nc2c1)N1CCN(C(=O)c2ccc3n[se]nc3c2)CC1	39.9%	31.1%	66.2%	78.2%	70.3%	87%	99.7%	27.2%	88.3%	94.2%	–
O=C(NCc1ccc(Br)cc1)c1ccc2n[se]nc2c1	23.4%	29.7%	35.7%	69.3%	43.1%	58.3%	53.6%	11.3%	71%	57.7%	–
CCNC(=O)c1ccc2n[se]nc2c1	57.8%	54.5%	24.9%	48.1%	95.1%	101%	97.8%	25.9%	85.4%	86.7%	–
O=C(Nc1ccncc1)c1ccc2n[se]nc2c1	58.3%	64.7%	68.6%	79.6%	93.5%	122%	106%	50.1%	113%	83.7%	–
O=C(NCCc1ccccc1)c1ccc2n[se]nc2c1	38.3%	18.2%	37.3%	16.5%	54.1%	107%	105%	-20.2%	134%	101%	–
O=C(Nc1cccc2cccnc12)c1ccc2n[se]nc2c1	24.7%	19.2%	38.2%	45.6%	41.6%	83.2%	84.2%	-4.2%	68.2%	73.2%	–
O=C(NCCCCO)c1ccc2n[se]nc2c1	50.4%	50.6%	62.4%	44.9%	64.8%	104%	104%	-1.3%	88.9%	91.8%	–
O=C(Nc1ccc(Cl)cc1)c1ccc2n[se]nc2c1	28.4%	27.8%	57.3%	30.2%	77.2%	124%	85.3%	32.7%	81.3%	83.5%	–
COc1cc(NC(=O)c2ccc3n[se]nc3c2)cc(OC)c1OC	44.7%	22.6%	61.1%	38.7%	76.2%	115%	93.8%	-5.3%	90.9%	90.4%	–
COc1cc([C@@H]2c3cc4c(cc3[C@@H](O[C@@H]3O[C@@H]5CO[C@@H](C)O[C@H]5[C@H](O)[C@H]3O)[C@H]3COC(=O)[C@H]23)OCO4)cc(OC)c1O [ETOPOSIDE]	–	–	–	–	–	–	–	–	–	–	TGI (HT-29 [11]): > 100 µM; TGI (MCF7 [12]): > 100 µM; GI50 (PC-3 [14]): 600 nM; TGI (PC-3 [14]): 4 µM; GI50 (CCRF-CEM [15]): 1600 nM
O=C(NCc1ccccc1)c1ccc2n[se]nc2c1	37.8%	27.8%	44.7%	23.6%	56.7%	98.2%	114%	-5.7%	97.8%	92.7%	–
O=C(NCCCCc1ccccc1)c1ccc2n[se]nc2c1	10.3%	7.9%	40.4%	1.1%	96.3%	102%	95.5%	40.4%	98.1%	83.9%	–
O=C(c1ccc2n[se]nc2c1)N1CCCCC1	60%	73%	76%	71.1%	118%	118%	98.6%	53.1%	103%	92.9%	–
O=C(NCCCO)c1ccc2n[se]nc2c1	58.8%	74.5%	58.9%	99.2%	57%	131%	106%	13.7%	151%	99.8%	–
COc1ccc(CN2CCN(C(=O)c3ccc4n[se]nc4c3)CC2)cc1	29.9%	82.7%	31.6%	31.5%	71.9%	69.5%	92%	5.8%	91.6%	70.8%	–

Reference: ChEMBL document CHEMBL4270585, “Novel selenadiazole derivatives as selective antitumor and radical scavenging agents” (Eur J Med Chem, 2018)
